The values that follow come from ChEMBL document CHEMBL1124547, “Prodrugs of the selective antiherpesvirus agent 9-[4-hydroxy-3-(hydroxymethyl)but-1-yl]guanine (BRL 39123) with improved gastrointestinal absorption properties” (J Med Chem, 1989).

≈ marks a conversion by molar mass, not a printed value.

In data set [1] the test system is Mus musculus. The data set can be described thus: Concentration of 9-[4-Hydroxy-3-(hydroxymethyl)but-1-yl)guanine in blood of mice after 1 hour upon oral administration. The data set is classed as functional, organism-based. In short, it runs like this: (§1)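 Female Balb/c mice (20 g), food withheld 18 h, got one oral gavage dose of 0.2 mmol/kg in 0.1 mL 1% (carboxymethyl)cellulose. Blood was drawn by heparinized cardiac puncture at 0.25, 1 and 3 h, with three mice pooled per time point. It was treated with an equal volume of 16% TCA, centrifuged and NaHCO3-neutralized. The guanine analyte was measured by C18 HPLC at 254 nm in duplicate.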

Data set [2] has as its system Mus musculus. Description: Concentration of 9-[4-Hydroxy-3-(hydroxymethyl)but-1-yl)guanine in blood of mice after 0.25 hours upon oral administration. The format is functional, organism-based. The essentials:
as §1

Data set [3] has as its system Mus musculus. The data set can be described thus: Concentration of 2-Amino-9-(4-hydroxy-3-hydroxymethyl)but-1-yl)purine in blood of mice after 3 hours upon oral administration. The data set is classed as functional, organism-based. In short, it runs like this: (§2)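 Single oral gavage dose of 0.2 mmol/kg in 0.1 mL 1% (carboxymethyl)cellulose to female Balb/c mice (20 g), fasted 18 h. Heparinized cardiac-puncture blood was taken at 0.25, 1 and 3 h, pooled equally from three mice per time point, and deproteinized with an equal volume of 16% TCA. Supernatant was neutralized with NaHCO3 and run on C18 HPLC in duplicate in 5 mM KH2PO4. The 2-aminopurine was read at 310 nm; detection limit 1 μM.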

Data set [4] has as its system Mus musculus. Description: Concentration of 2-Amino-9-(4-hydroxy-3-hydroxymethyl)but-1-yl)purine in blood of mice after 0.25 hours upon oral administration. The data set is classed as functional, organism-based. The essentials: as §2
Data set [5] has as its system Mus musculus. The data set can be described thus: Concentration of 2-Amino-9-(4-hydroxy-3-hydroxymethyl)but-1-yl)purine in blood of mice after 1 hour upon oral administration. The format is functional, organism-based. The essentials: as §2
The subject of data set [6] is Mus musculus. The data set can be described thus: Concentration of 9-[4-Hydroxy-3-(hydroxymethyl)but-1-yl)guanine in blood of mice after 3 hours upon oral administration. The format is functional, organism-based. The essentials: as §1
Data set [7] can be described thus: Aqueous solubility at 25 degrees Centigrade. The format is physicochemical. To be noted: water; read-out: S.
Data set [8] has as its system Mus musculus. The data set can be described thus: Concentration of 9-[4-Hydroxy-3-(hydroxymethyl)but-1-yl)guanine in blood of mice after 3 hour upon oral administration. The format is functional, organism-based. In short, it runs like this:
as §1

Data set [9] concerns Mus musculus. The data set can be described thus: Concentration of 2-Amino-9-(4-hydroxy-3-hydroxymethyl)but-1-yl)purine in blood of mice after 1 hours upon oral administration. The format is functional, organism-based. In short, it runs like this: as §2
Data set [10] is described as follows: Solubility in water. The format is physicochemical. To be noted: read-out: S.

Consider `Nc1ncc2ncn(CCC(CO)COC(=O)c3ccccc3)c2n1` (stereo unspecified), for which the Concentration is 26 µM in the data set with Mus musculus [1]; 63 µM in the data set on Mus musculus [2]; under 1 µM with Mus musculus [3]; 71 µM in the data set on Mus musculus [4]; 8 µM in the data set with Mus musculus [5]; 1.1 µM with Mus musculus [6].
For the molecule `Nc1ncc2ncn(CCC(CO)CO)c2n1` [6-DEOXY PENCICLOVIR], the Concentration in the data set on Mus musculus [1] came out at 13 µM; with Mus musculus [2], 16 µM; in the data set on Mus musculus [3], 1 µM; with Mus musculus [4], 8 µM; in the data set with Mus musculus [5], 4 µM; in the data set on Mus musculus [6], 3.2 µM. In addition, in [7], the solubility was 120000 µg/mL (≈ 506 mM).
Turning to `CCOc1nc(N)nc2c1ncn2CCC(CO)CO`, the Concentration was 8 µM in the data set on Mus musculus [1]; 6.8 µM with Mus musculus [2]; under 1 µM with Mus musculus [3]; 25 µM with Mus musculus [4]; 11 µM in the data set with Mus musculus [5]; 0.9 µM in the data set on Mus musculus [6].
With `Nc1nc(OCc2ccccc2)c2ncn(CCC(CO)CO)c2n1`, the Concentration with Mus musculus [1] was 2.1 µM; in the data set on Mus musculus [2], 1.8 µM; in the data set on Mus musculus [3], under 1 µM; in the data set on Mus musculus [4] it was 3 µM; in the data set on Mus musculus [5], 2 µM; with Mus musculus [6] it was 0.5 µM.
On to `Nc1nc2c(ncn2CCC(CO)CO)c(=O)[nH]1` [PENCICLOVIR], for which, in [7], the solubility is 3000 µg/mL (≈ 11.8 mM).
For `Nc1ncc2ncn(CCC(CO)COP(=O)(O)O)c2n1` (stereo unspecified), the Concentration in the data set on Mus musculus [1] is 17 µM; in the data set on Mus musculus [2] it was 8.7 µM; with Mus musculus [3], 1 µM; in the data set with Mus musculus [4], 4 µM; with Mus musculus [8], 5.2 µM; in the data set on Mus musculus [9] it was 8 µM.
As for `CCC(=O)OCC(CCn1cnc2cnc(N)nc21)COC(=O)CC`, the Concentration in the data set on Mus musculus [1] is 26 µM; with Mus musculus [2], 79 µM; in the data set on Mus musculus [3], under 1 µM; with Mus musculus [4], 92 µM; in the data set on Mus musculus [5], 9 µM; with Mus musculus [6] it was 2.1 µM. Also, the solubility in data set [7] was 19000 µg/mL (≈ 54.4 mM).
Regarding `CC(=O)OCC(CCn1cnc2cnc(N)nc21)COC(C)=O` [FAMCICLOVIR], the Concentration with Mus musculus [1] is 17 µM; with Mus musculus [2], 74 µM; with Mus musculus [3], under 1 µM; in the data set on Mus musculus [4], 69 µM; in the data set on Mus musculus [5], 3 µM; with Mus musculus [6], 1.1 µM. Also, the solubility was 20 mg/mL (≈ 62.2 mM) in data set [10] and over 300000 µg/mL in data set [7].
Regarding `CC(C)Oc1nc(N)nc2c1ncn2CCC(CO)CO`, the Concentration in the data set on Mus musculus [1] is 3.8 µM; with Mus musculus [2], 9.2 µM; in the data set with Mus musculus [3] it was 1 µM; in the data set with Mus musculus [4], 43 µM; with Mus musculus [5], 12 µM; in the data set on Mus musculus [6] it was under 0.5 µM.
`CCCCOc1nc(N)nc2c1ncn2CCC(CO)CO`: the Concentration was 5.2 µM with Mus musculus [1]; 5.7 µM in the data set on Mus musculus [2]; 1 µM with Mus musculus [3]; 19 µM with Mus musculus [4]; 11 µM in the data set with Mus musculus [5]; under 0.5 µM with Mus musculus [6].
Consider `CC1(C)OCC(CCn2cnc3cnc(N)nc32)CO1`, for which the Concentration worked out at 11 µM in the data set on Mus musculus [1]; 33 µM with Mus musculus [2]; 1 µM with Mus musculus [3]; 33 µM in the data set on Mus musculus [4]; 4 µM in the data set with Mus musculus [9]; 3.2 µM in the data set on Mus musculus [6].
Regarding `CCC(=O)OCC(CCn1cnc2c(O)nc(N)nc21)COC(=O)CC`, the solubility in data set [7] came out at 1200 µg/mL (≈ 3.28 mM).
Consider `CC(=O)OCC(CO)CCn1cnc2cnc(N)nc21` (stereo unspecified), for which the Concentration in the data set with Mus musculus [1] is 20 µM; in the data set on Mus musculus [2], 51 µM; in the data set on Mus musculus [3], under 1 µM; with Mus musculus [4] it was 38 µM; in the data set on Mus musculus [5], 3 µM; in the data set with Mus musculus [6] it was 1.2 µM.
With `CCCC(=O)OCC(CO)CCn1cnc2cnc(N)nc21` (stereo unspecified), the Concentration in the data set with Mus musculus [1] was 28 µM; with Mus musculus [2], 64 µM; in the data set on Mus musculus [3], under 1 µM; in the data set on Mus musculus [4] it was 57 µM; with Mus musculus [5], 7 µM; in the data set with Mus musculus [6], 2 µM.
For the molecule `Nc1nc(O)c2ncn(CCC(CO)CO)c2n1`, the Concentration with Mus musculus [1] was 4 µM; in the data set on Mus musculus [2] it was 4.9 µM; with Mus musculus [6] it was 1.1 µM.
Turning to `Nc1ncc2ncn(CCC3COP(=O)(O)OC3)c2n1` (stereo unspecified), the Concentration is 1 µM in the data set with Mus musculus [1]; 1 µM in the data set on Mus musculus [2]; under 1 µM with Mus musculus [3]; under 1 µM in the data set with Mus musculus [4]; under 1 µM in the data set with Mus musculus [5]; 2.6 µM in the data set with Mus musculus [6].
Regarding `COc1nc(N)nc2c1ncn2CCC(CO)CO`, the Concentration is 0.9 µM in the data set with Mus musculus [1]; 0.6 µM in the data set with Mus musculus [2]; 2 µM in the data set with Mus musculus [3]; 8 µM with Mus musculus [4]; 7 µM with Mus musculus [5]; under 0.5 µM with Mus musculus [6].
With `Nc1nc(Oc2ccccc2)c2ncn(CCC(CO)CO)c2n1`, the Concentration was under 0.5 µM with Mus musculus [1]; under 0.5 µM in the data set on Mus musculus [2]; under 1 µM in the data set with Mus musculus [3]; 8 µM in the data set on Mus musculus [4]; 7 µM in the data set with Mus musculus [5]; under 0.5 µM with Mus musculus [6].
For the molecule `CC(=O)OCC(CCn1cnc2c(O)nc(N)nc21)COC(C)=O`, the solubility in data set [7] is 6700 µg/mL (≈ 19.9 mM).
As for `COC(=O)OCC(CO)CCn1cnc2cnc(N)nc21` (stereo unspecified), the Concentration in the data set with Mus musculus [1] is 22 µM; with Mus musculus [2], 54 µM; with Mus musculus [3] it was under 1 µM; with Mus musculus [4] it was 55 µM; with Mus musculus [5] it was 4 µM; in the data set on Mus musculus [6], 2.6 µM.
